From ChEMBL document CHEMBL4689842, “EUbOPEN Chemogenomics Library wave 1” (2021)

What was measured:
Type in all cases: toxicity, cell-based
[1] = system: HEK-293T; assay: Incucyte cell viability with HEK293T; settings: human, 10 µM, compound concentration 10 uM; also: filed as whole numbers so only -1 and 0 and 1 occur
[2] = system: U2OS; assay: Incucyte cell viability with U2OS; settings: human, 10 µM, compound concentration 10 uM; also: filed as whole numbers so only -1 and 0 and 1 occur
[3] = system: Fibroblast; assay: Multiplex assay against human fibroblast
Procedure, shortened: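 At seeding, live cells were stained with Hoechst33342, BioTracker Green Microtubule Cytoskeleton Dye, MitoTracker Red and Annexin V Alexa Fluor 680. After compound addition they were imaged on a CQ1 microscope at 37°C and 5% CO2, and CellPathfinder machine-learning gating sorted them into Hoechst high-intensity objects or normal cells, with normal cells further split into healthy, pyknosed or fragmented nuclei and pyknosed cells into mitotic or apoptotic. Tubulin, mitochondrial-mass and membrane-permeability phenotypes are given as per cents of cells with healthy nuclei.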

[4] = 0 h, replicate number 1, timepoint 0 hours
[5] = 0 h, replicate number 2, timepoint 0 hours
[6] = 6 h, replicate number 1, timepoint 6 hours
[7] = 12 h, replicate number 1, timepoint 12 hours
[8] = 18 h, replicate number 1, timepoint 18 hours
[9] = 24 h, replicate number 1, timepoint 24 hours
[10] = 12 h, 1 µM, compound concentration 1 uM, replicate 1
[11] = 12 h, 1 µM, compound concentration 1 uM, replicate 2
[12] = 12 h, 10 µM, compound concentration 10 uM, replicate 1
[13] = 12 h, 10 µM, compound concentration 10 uM, replicate 2
[14] = 24 h, 1 µM, compound concentration 1 uM, replicate 1
[15] = 24 h, 1 µM, compound concentration 1 uM, replicate 2
[16] = 24 h, 10 µM, compound concentration 10 uM, replicate 1
[17] = 24 h, 10 µM, compound concentration 10 uM, replicate 2
[18] = 48 h, 1 µM, compound concentration 1 uM, replicate 1
[19] = 48 h, 1 µM, compound concentration 1 uM, replicate 2
[20] = 48 h, 10 µM, compound concentration 10 uM, replicate 1
[21] = 48 h, 10 µM, compound concentration 10 uM, replicate 2

## C=CC(=O)Nc1cc(-n2c(=O)ccc3cnc4ccc(-c5ccc(NS(C)(=O)=O)cc5)cc4c32)ccc1C
[1]; [4]
  Growth Rate: 0
[1]; [5]
  Growth Rate: 1
[1]; [6]
  Growth Rate: 0
[1]; [7]
  Growth Rate: 0
[1]; [8]
  Growth Rate: 0
[1]; [9]
  Growth Rate: 0
[2]; [4]
  Growth Rate: 0
[2]; [5]
  Growth Rate: 1
[2]; [6]
  Growth Rate: 1
[2]; [7]
  Growth Rate: 1
[2]; 12 h, replicate number 2, timepoint 12 hours
  Growth Rate: 0
[2]; [8]
  Growth Rate: 0
[2]; [9]
  Growth Rate: 0
[3]; [10]
  Population Apoptotic (%): 52%
  Population Fragmented Nuclei (%): 37%
  Population Healthy Nuclei (%): 32%
  Population Hoechst High Intensity Objects (%): 7%
  Population Membrane Permeable-Phenotype (%): 15%
  Population Mitochondria Different-Phenotype (%): 3%
  Population Mitotic Cells (%): 47%
  Population Normal (%): 92%
  Population Pyknosed Nuclei (%): 29%
  Population Tubulin-Different-Phenotype (%): 30%
  Total Cell Count: 85
[3]; [11]
  Population Apoptotic (%): 33%
  Population Fragmented Nuclei (%): 10%
  Population Healthy Nuclei (%): 77%
  Population Membrane Permeable-Phenotype (%): 0%
  Population Mitochondria Different-Phenotype (%): 10%
  Population Mitotic Cells (%): 66%
  Population Pyknosed Nuclei (%): 12%
  Population Tubulin-Different-Phenotype (%): 10%
  Total Cell Count: 53
[3]; [12]
  Population Apoptotic (%): 51%
  Population Fragmented Nuclei (%): 30%
  Population Healthy Nuclei (%): 39%
  Population Hoechst High Intensity Objects (%): 8%
  Population Membrane Permeable-Phenotype (%): 32%
  Population Mitochondria Different-Phenotype (%): 13%
  Population Mitotic Cells (%): 48%
  Population Normal (%): 91%
  Population Pyknosed Nuclei (%): 30%
  Population Tubulin-Different-Phenotype (%): 55%
  Total Cell Count: 120
[3]; [13]
  Population Apoptotic (%): 76%
  Population Fragmented Nuclei (%): 8%
  Population Healthy Nuclei (%): 54%
  Population Hoechst High Intensity Objects (%): 9%
  Population Membrane Permeable-Phenotype (%): 12%
  Population Mitochondria Different-Phenotype (%): 56%
  Population Mitotic Cells (%): 23%
  Population Normal (%): 90%
  Population Pyknosed Nuclei (%): 36%
  Population Tubulin-Different-Phenotype (%): 52%
  Total Cell Count: 51
[3]; [14]
  Population Apoptotic (%): 54%
  Population Fragmented Nuclei (%): 23%
  Population Healthy Nuclei (%): 44%
  Population Hoechst High Intensity Objects (%): 11%
  Population Membrane Permeable-Phenotype (%): 22%
  Population Mitochondria Different-Phenotype (%): 16%
  Population Mitotic Cells (%): 45%
  Population Normal (%): 88%
  Population Pyknosed Nuclei (%): 31%
  Population Tubulin-Different-Phenotype (%): 38%
  Total Cell Count: 78
[3]; [15]
  Population Apoptotic (%): 55%
  Population Fragmented Nuclei (%): 11%
  Population Healthy Nuclei (%): 76%
  Population Hoechst High Intensity Objects (%): 2%
  Population Membrane Permeable-Phenotype (%): 3%
  Population Mitochondria Different-Phenotype (%): 15%
  Population Mitotic Cells (%): 44%
  Population Normal (%): 97%
  Population Pyknosed Nuclei (%): 11%
  Population Tubulin-Different-Phenotype (%): 22%
  Total Cell Count: 79
[3]; [16]
  Population Apoptotic (%): 50%
  Population Fragmented Nuclei (%): 36%
  Population Healthy Nuclei (%): 39%
  Population Hoechst High Intensity Objects (%): 9%
  Population Membrane Permeable-Phenotype (%): 35%
  Population Mitochondria Different-Phenotype (%): 5%
  Population Mitotic Cells (%): 50%
  Population Normal (%): 90%
  Population Pyknosed Nuclei (%): 23%
  Population Tubulin-Different-Phenotype (%): 50%
  Total Cell Count: 141
[3]; [17]
  Population Apoptotic (%): 84%
  Population Fragmented Nuclei (%): 21%
  Population Healthy Nuclei (%): 32%
  Population Hoechst High Intensity Objects (%): 5%
  Population Membrane Permeable-Phenotype (%): 22%
  Population Mitochondria Different-Phenotype (%): 50%
  Population Mitotic Cells (%): 15%
  Population Normal (%): 94%
  Population Pyknosed Nuclei (%): 46%
  Population Tubulin-Different-Phenotype (%): 33%
  Total Cell Count: 59
[3]; [18]
  Population Apoptotic (%): 61%
  Population Fragmented Nuclei (%): 32%
  Population Healthy Nuclei (%): 43%
  Population Hoechst High Intensity Objects (%): 6%
  Population Membrane Permeable-Phenotype (%): 25%
  Population Mitochondria Different-Phenotype (%): 3%
  Population Mitotic Cells (%): 38%
  Population Normal (%): 93%
  Population Pyknosed Nuclei (%): 24%
  Population Tubulin-Different-Phenotype (%): 34%
  Total Cell Count: 79
[3]; [19]
  Population Apoptotic (%): 0%
  Population Fragmented Nuclei (%): 28%
  Population Healthy Nuclei (%): 65%
  Population Hoechst High Intensity Objects (%): 12%
  Population Membrane Permeable-Phenotype (%): 19%
  Population Mitochondria Different-Phenotype (%): 7%
  Population Mitotic Cells (%): 100%
  Population Normal (%): 87%
  Population Pyknosed Nuclei (%): 6%
  Population Tubulin-Different-Phenotype (%): 21%
  Total Cell Count: 72
[3]; [20]
  Population Apoptotic (%): 78%
  Population Fragmented Nuclei (%): 39%
  Population Healthy Nuclei (%): 43%
  Population Hoechst High Intensity Objects (%): 18%
  Population Membrane Permeable-Phenotype (%): 29%
  Population Mitochondria Different-Phenotype (%): 4%
  Population Mitotic Cells (%): 21%
  Population Normal (%): 81%
  Population Pyknosed Nuclei (%): 17%
  Population Tubulin-Different-Phenotype (%): 56%
  Total Cell Count: 135
[3]; [21]
  Population Apoptotic (%): 100%
  Population Fragmented Nuclei (%): 56%
  Population Healthy Nuclei (%): 42%
  Population Hoechst High Intensity Objects (%): 15%
  Population Membrane Permeable-Phenotype (%): 33%
  Population Mitochondria Different-Phenotype (%): 1%
  Population Mitotic Cells (%): 0%
  Population Normal (%): 85%
  Population Pyknosed Nuclei (%): 0%
  Population Tubulin-Different-Phenotype (%): 50%
  Total Cell Count: 140

## NC(=O)c1ccc2nc(-c3ccc(C4(N)CCC4)cc3)c(-c3ccccc3)n2n1 [BAY-1125976]
[1]; [6]
  Growth Rate: 0
[1]; [7]
  Growth Rate: 0
[1]; [8]
  Growth Rate: 0
[1]; [9]
  Growth Rate: 0
[2]; [5]
  Growth Rate: 0
[2]; [8]
  Growth Rate: 1
[2]; [9]
  Growth Rate: 1
[3]; [10]
  Population Apoptotic (%): 72%
  Population Fragmented Nuclei (%): 53%
  Population Healthy Nuclei (%): 33%
  Population Hoechst High Intensity Objects (%): 38%
  Population Mitochondria Different-Phenotype (%): 0%
  Population Mitotic Cells (%): 27%
  Population Normal (%): 61%
  Population Pyknosed Nuclei (%): 13%
  Population Tubulin-Different-Phenotype (%): 29%
  Total Cell Count: 587
[3]; [11]
  Population Apoptotic (%): 87%
  Population Fragmented Nuclei (%): 56%
  Population Healthy Nuclei (%): 31%
  Population Hoechst High Intensity Objects (%): 51%
  Population Mitochondria Different-Phenotype (%): 15%
  Population Mitotic Cells (%): 12%
  Population Normal (%): 48%
  Population Pyknosed Nuclei (%): 12%
  Population Tubulin-Different-Phenotype (%): 25%
  Total Cell Count: 131
[3]; [12]
  Population Apoptotic (%): 59%
  Population Fragmented Nuclei (%): 27%
  Population Healthy Nuclei (%): 51%
  Population Hoechst High Intensity Objects (%): 13%
  Population Mitochondria Different-Phenotype (%): 3%
  Population Mitotic Cells (%): 40%
  Population Normal (%): 86%
  Population Pyknosed Nuclei (%): 20%
  Population Tubulin-Different-Phenotype (%): 2%
  Total Cell Count: 208
[3]; [13]
  Population Apoptotic (%): 20%
  Population Fragmented Nuclei (%): 54%
  Population Healthy Nuclei (%): 36%
  Population Hoechst High Intensity Objects (%): 40%
  Population Mitochondria Different-Phenotype (%): 0%
  Population Mitotic Cells (%): 80%
  Population Normal (%): 59%
  Population Pyknosed Nuclei (%): 10%
  Population Tubulin-Different-Phenotype (%): 5%
  Total Cell Count: 84
[3]; [14]
  Population Apoptotic (%): 78%
  Population Fragmented Nuclei (%): 53%
  Population Healthy Nuclei (%): 36%
  Population Hoechst High Intensity Objects (%): 41%
  Population Mitochondria Different-Phenotype (%): 2%
  Population Mitotic Cells (%): 21%
  Population Normal (%): 58%
  Population Pyknosed Nuclei (%): 10%
  Population Tubulin-Different-Phenotype (%): 20%
  Total Cell Count: 564
[3]; [15]
  Population Apoptotic (%): 63%
  Population Fragmented Nuclei (%): 63%
  Population Healthy Nuclei (%): 22%
  Population Hoechst High Intensity Objects (%): 39%
  Population Mitochondria Different-Phenotype (%): 11%
  Population Mitotic Cells (%): 36%
  Population Normal (%): 60%
  Population Pyknosed Nuclei (%): 14%
  Population Tubulin-Different-Phenotype (%): 47%
  Total Cell Count: 128
[3]; [16]
  Population Apoptotic (%): 52%
  Population Fragmented Nuclei (%): 19%
  Population Healthy Nuclei (%): 65%
  Population Hoechst High Intensity Objects (%): 15%
  Population Mitochondria Different-Phenotype (%): 2%
  Population Mitotic Cells (%): 48%
  Population Normal (%): 84%
  Population Pyknosed Nuclei (%): 15%
  Population Tubulin-Different-Phenotype (%): 3%
  Total Cell Count: 192
[3]; [17]
  Population Apoptotic (%): 28%
  Population Fragmented Nuclei (%): 45%
  Population Healthy Nuclei (%): 41%
  Population Hoechst High Intensity Objects (%): 36%
  Population Mitochondria Different-Phenotype (%): 4%
  Population Mitotic Cells (%): 71%
  Population Normal (%): 63%
  Population Pyknosed Nuclei (%): 13%
  Population Tubulin-Different-Phenotype (%): 0%
  Total Cell Count: 80
